Assay results reported in ChEMBL document CHEMBL1152541, “Staurosporine tethered peptide ligands that target cAMP-dependent protein kinase (PKA): optimization and selectivity profiling” (Bioorg Med Chem, 2009).
*1 amine or outer side, *2 acyl side, *3 side chain or, on linkers, in order; H or OH if unused. Where a SMILES comes first, the peptide text is derived from it. Bridges are numbered along the chain shown (N, C = ends). [ ]: non-standard residue; d: D form. The star is where a group is joined. Staurosporine = CO[C@@H]1[C@H](N(C)*)C[C@H]2O[C@]1(C)n1c3ccccc3c3c4c(c5c6ccccc6n2c5c31)C(=O)NC4; Suc = O=C(CCC(=O)[*:2])[*:1]; Dap = NC[C@H](N)C(=O)O; βAla = NCCC(=O)O

Assays:
[1] = system: Tyrosine-protein kinase ABL1 (Homo sapiens), P00519 [T315I]; test: Binding affinity to human ABL1 T315I mutant at 500 nM by cell-based competition binding assay relative to control in presence of DTT
Method in brief: (§1)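 Kinase binding profiling ran on a commercial (Ambit) competitive binding screen against a panel of 90 kinases. The screen used reducing conditions with 7.5 mM DTT. To withstand the DTT, the bivalent ligand was tested as its amide isostere, with the disulfide replaced. A staurosporine derivative carrying a 3 β-alanine linker was run as the reference compound.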

[2] = biological target: Serine/threonine-protein kinase B-raf (Homo sapiens) (UniProt P15056); test: Binding affinity to human BRAF at 500 nM by cell-based competition binding assay relative to control in presence of DTT; method in brief: as §1
[3] = biological target: Tyrosine-protein kinase BTK (Homo sapiens) (UniProt Q06187); test: Binding affinity to human BTK at 500 nM by cell-based competition binding assay relative to control in presence of DTT; method in brief: as §1
[4] = biological target: Cyclin-dependent kinase 3 (Homo sapiens) (UniProt Q00526); test: Binding affinity to human CDK3 at 500 nM by cell-based competition binding assay relative to control in presence of DTT; method in brief: as §1
[5] = biological target: Insulin receptor (Homo sapiens) (UniProt P06213); test: Binding affinity to human INSR at 500 nM by cell-based competition binding assay relative to control in presence of DTT
Method in brief: (§2)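 Competition binding screen (Ambit) across a panel of 90 kinases, scoring test ligand displacement of each kinase's binding relative to control. The screen ran under reducing conditions with 7.5 mM DTT.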

[6] = biological target: T1, Serine/threonine-protein kinase STK11 (Homo sapiens) (UniProt Q15831); test: Binding affinity to human LKB1 at 500 nM by cell-based competition binding assay relative to control in presence of DTT; method in brief: as §2
T1 sequence (whole entry): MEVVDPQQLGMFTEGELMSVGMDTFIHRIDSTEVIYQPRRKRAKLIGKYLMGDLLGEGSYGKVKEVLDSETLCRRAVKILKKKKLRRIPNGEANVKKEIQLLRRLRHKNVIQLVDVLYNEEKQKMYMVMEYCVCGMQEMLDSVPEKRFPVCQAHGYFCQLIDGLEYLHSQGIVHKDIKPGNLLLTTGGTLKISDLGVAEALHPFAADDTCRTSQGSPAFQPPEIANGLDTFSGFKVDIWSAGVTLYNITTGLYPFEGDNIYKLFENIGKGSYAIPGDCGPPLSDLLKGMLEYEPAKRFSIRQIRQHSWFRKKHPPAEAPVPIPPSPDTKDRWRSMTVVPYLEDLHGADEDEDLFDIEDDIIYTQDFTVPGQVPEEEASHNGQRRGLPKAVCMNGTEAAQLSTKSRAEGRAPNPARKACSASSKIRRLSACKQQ

[7] = biological target: MAP/microtubule affinity-regulating kinase 3 (Homo sapiens) (UniProt P27448); test: Binding affinity to human MARK3 at 200 nM by cell-based competition binding assay relative to control in presence of DTT; method in brief: as §2
[8] = biological target: Atypical kinase COQ8A, mitochondrial (Homo sapiens) (UniProt Q8NI60); test: Binding affinity to human ADCK3 at 200 nM by cell-based competition binding assay relative to control in presence of DTT; method in brief: as §1
[9] = biological target: Tyrosine-protein kinase BTK (Homo sapiens) (UniProt Q06187); test: Binding affinity to human BTK at 200 nM by cell-based competition binding assay relative to control in presence of DTT; method in brief: as §1
[10] = biological target: cAMP-dependent protein kinase catalytic subunit alpha (Homo sapiens) (UniProt P17612); test: Binding affinity to human PKACalpha at 200 nM by cell-based competition binding assay relative to control in presence of DTT
[11] = biological target: Serine/threonine-protein kinase pim-3 (Homo sapiens) (UniProt Q86V86); test: Binding affinity to human PIM3 at 50 nM by cell-based competition binding assay relative to control in presence of DTT
[12] = biological target: T2, Serine/threonine-protein kinase PLK4 (Homo sapiens) (UniProt O00444); test: Binding affinity to human PLK4 at 50 nM by cell-based competition binding assay relative to control in presence of DTT
T2 sequence (whole entry): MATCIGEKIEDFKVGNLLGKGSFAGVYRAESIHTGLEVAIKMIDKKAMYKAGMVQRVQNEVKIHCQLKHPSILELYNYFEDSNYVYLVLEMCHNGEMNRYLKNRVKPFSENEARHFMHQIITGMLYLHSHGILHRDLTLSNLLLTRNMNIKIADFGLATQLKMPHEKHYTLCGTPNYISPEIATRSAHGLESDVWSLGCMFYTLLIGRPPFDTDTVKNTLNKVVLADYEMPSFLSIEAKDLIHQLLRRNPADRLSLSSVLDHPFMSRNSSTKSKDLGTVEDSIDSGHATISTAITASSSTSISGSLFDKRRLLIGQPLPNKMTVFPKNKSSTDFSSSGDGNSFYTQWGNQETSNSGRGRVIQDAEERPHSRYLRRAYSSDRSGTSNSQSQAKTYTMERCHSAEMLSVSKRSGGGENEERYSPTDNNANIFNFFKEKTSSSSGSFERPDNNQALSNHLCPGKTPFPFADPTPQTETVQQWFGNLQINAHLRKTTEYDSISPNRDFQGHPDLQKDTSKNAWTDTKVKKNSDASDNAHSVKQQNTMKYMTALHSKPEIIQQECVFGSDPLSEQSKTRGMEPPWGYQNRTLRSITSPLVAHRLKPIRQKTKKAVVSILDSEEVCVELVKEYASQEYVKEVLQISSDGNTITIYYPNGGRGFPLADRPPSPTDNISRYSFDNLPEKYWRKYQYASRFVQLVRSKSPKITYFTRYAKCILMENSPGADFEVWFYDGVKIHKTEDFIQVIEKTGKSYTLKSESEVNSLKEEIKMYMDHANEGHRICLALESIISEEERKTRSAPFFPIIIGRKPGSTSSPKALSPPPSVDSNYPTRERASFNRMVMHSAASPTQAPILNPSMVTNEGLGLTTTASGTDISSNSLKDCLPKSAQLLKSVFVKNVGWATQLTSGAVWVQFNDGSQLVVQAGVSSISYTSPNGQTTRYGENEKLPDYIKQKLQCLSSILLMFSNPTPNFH

[13] = biological target: RAF proto-oncogene serine/threonine-protein kinase (Homo sapiens) (UniProt P04049); test: Binding affinity to human RAF1 at 50 nM by cell-based competition binding assay relative to control in presence of DTT
Sequence of RAF proto-oncogene serine/threonine-protein kinase (Homo sapiens) (P04049 whole entry): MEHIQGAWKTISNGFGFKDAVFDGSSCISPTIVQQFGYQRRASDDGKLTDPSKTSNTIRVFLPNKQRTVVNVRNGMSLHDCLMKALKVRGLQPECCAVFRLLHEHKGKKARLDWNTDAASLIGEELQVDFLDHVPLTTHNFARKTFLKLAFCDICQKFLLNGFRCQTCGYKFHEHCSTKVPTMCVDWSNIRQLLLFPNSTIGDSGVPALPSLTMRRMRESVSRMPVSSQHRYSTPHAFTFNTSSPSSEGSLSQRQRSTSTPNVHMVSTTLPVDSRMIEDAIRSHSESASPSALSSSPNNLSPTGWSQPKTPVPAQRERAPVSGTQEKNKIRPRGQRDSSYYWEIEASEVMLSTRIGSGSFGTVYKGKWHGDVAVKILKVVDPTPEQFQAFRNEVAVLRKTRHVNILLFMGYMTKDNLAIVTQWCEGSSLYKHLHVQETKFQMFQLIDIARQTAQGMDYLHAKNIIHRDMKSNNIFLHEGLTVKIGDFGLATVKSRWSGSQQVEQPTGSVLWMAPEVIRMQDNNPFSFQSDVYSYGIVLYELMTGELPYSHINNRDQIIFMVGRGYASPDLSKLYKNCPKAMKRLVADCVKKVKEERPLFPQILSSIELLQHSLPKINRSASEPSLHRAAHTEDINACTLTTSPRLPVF

Sequence of Tyrosine-protein kinase BTK (Homo sapiens) (Q06187 whole entry): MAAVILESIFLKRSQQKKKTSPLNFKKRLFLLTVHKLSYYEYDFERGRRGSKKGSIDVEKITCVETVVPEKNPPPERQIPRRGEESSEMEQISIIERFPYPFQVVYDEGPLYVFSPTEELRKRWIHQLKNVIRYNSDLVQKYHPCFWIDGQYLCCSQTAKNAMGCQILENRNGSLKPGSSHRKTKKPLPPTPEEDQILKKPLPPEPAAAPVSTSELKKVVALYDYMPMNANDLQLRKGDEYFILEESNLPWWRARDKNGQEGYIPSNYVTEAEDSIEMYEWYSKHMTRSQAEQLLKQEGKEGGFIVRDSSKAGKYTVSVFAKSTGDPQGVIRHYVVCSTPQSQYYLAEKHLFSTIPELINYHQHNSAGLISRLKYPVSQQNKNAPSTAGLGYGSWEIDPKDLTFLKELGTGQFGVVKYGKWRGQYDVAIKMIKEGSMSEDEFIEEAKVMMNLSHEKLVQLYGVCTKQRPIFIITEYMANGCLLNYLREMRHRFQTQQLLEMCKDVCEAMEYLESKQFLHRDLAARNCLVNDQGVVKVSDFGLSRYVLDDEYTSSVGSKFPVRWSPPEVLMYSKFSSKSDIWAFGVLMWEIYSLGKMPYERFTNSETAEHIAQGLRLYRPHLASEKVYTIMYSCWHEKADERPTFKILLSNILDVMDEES
Sequence of MAP/microtubule affinity-regulating kinase 3 (Homo sapiens) (P27448 whole entry, looked up): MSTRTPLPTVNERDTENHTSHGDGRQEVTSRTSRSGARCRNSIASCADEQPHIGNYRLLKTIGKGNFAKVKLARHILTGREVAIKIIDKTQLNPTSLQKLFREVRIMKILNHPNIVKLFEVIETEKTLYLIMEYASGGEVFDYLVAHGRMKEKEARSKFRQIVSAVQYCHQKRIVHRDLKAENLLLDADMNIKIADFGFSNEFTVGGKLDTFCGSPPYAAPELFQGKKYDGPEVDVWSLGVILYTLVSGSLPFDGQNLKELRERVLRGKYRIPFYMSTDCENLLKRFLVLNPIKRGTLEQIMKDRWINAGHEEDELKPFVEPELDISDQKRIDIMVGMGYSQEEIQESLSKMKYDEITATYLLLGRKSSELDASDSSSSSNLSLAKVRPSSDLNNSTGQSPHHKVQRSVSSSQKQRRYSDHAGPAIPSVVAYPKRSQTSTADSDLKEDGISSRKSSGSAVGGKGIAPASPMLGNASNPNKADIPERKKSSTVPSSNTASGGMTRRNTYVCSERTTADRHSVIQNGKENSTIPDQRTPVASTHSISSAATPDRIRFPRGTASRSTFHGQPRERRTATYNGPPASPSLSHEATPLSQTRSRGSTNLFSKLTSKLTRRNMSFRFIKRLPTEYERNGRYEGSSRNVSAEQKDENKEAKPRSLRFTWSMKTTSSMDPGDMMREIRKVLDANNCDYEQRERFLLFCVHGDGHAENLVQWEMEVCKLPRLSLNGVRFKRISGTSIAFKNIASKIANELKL
Sequence of Atypical kinase COQ8A, mitochondrial (Homo sapiens) (Q8NI60 163-647 limits assumed): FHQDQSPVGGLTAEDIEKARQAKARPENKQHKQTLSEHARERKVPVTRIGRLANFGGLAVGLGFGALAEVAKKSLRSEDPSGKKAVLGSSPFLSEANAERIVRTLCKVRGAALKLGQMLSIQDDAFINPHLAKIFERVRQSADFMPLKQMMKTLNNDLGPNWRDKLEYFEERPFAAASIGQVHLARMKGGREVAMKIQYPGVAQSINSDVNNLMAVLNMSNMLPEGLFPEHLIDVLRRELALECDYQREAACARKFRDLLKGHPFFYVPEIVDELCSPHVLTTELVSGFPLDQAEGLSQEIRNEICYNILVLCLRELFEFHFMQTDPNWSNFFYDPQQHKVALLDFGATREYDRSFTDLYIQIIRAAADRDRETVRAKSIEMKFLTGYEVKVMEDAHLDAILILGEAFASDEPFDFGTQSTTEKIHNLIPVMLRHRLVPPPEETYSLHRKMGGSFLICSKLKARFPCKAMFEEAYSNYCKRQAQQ
Sequence of Serine/threonine-protein kinase B-raf (Homo sapiens) (P15056 whole entry): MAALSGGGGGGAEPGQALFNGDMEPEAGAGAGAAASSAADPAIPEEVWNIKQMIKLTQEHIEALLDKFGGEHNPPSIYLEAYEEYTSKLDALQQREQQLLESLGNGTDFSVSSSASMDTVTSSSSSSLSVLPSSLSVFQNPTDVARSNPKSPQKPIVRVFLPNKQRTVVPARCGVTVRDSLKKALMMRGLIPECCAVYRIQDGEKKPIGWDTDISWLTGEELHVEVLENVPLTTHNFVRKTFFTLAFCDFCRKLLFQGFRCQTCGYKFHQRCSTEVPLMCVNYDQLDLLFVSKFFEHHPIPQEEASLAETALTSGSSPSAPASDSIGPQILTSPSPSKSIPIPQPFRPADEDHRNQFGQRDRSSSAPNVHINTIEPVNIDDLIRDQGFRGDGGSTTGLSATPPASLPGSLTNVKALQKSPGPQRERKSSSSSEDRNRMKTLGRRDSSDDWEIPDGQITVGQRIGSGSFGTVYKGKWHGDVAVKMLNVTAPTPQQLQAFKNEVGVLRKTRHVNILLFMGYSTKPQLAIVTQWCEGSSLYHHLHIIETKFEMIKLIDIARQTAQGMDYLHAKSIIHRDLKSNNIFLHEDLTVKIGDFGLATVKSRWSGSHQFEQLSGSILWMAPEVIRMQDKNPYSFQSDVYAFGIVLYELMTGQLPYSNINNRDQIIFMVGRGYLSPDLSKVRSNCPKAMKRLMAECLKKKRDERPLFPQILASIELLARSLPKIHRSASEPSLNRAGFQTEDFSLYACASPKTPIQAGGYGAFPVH
Sequence of Insulin receptor (Homo sapiens) (P06213 28-758 limits assumed): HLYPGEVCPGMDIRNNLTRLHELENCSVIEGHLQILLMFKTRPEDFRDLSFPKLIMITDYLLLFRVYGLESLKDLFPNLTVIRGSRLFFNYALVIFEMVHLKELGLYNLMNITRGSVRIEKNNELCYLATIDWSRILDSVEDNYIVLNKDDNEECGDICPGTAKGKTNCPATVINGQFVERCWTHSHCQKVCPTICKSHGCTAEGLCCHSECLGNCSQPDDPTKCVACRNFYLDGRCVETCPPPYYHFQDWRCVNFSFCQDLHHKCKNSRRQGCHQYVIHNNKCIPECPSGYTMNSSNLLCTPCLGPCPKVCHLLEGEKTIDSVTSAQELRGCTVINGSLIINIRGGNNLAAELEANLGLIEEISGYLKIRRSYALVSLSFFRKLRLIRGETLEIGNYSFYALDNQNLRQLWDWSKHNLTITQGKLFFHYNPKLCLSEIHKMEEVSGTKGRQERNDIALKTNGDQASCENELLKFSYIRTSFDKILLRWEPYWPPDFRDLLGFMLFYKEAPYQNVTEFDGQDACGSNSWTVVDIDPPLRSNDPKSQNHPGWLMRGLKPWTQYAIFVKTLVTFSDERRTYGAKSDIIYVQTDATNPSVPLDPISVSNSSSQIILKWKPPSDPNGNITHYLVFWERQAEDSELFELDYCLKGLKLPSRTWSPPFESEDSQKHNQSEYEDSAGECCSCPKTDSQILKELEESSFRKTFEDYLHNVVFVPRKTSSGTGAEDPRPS
Sequence of Insulin receptor (Homo sapiens) (P06213 763-1382 limits assumed): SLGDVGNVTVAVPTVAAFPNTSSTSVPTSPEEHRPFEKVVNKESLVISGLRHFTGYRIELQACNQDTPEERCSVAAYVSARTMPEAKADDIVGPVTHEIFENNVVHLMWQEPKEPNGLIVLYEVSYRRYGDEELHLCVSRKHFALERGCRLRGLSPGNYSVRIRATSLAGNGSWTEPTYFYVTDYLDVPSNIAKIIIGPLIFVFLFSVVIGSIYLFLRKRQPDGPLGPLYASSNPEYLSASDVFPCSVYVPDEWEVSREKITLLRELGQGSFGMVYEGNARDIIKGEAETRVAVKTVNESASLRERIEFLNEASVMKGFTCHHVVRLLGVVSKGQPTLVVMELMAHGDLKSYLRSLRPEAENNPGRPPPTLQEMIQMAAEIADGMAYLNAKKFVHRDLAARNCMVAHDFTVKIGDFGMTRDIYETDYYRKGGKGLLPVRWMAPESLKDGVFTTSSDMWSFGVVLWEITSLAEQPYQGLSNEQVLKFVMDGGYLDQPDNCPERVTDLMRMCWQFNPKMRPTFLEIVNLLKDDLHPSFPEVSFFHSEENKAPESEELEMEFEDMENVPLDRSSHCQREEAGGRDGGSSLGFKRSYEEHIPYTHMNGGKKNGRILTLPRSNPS

Q: `CO[C@@H]1[C@H](N(C)C(=O)CCC(=O)NCCC(=O)NCCC(=O)NCCC(N)=O)C[C@H]2O[C@]1(C)n1c3ccccc3c3c4c(c5c6ccccc6n2c5c31)C(=O)NC4` was tested. Which Activity [1] did it give?
A: 35%

Q: What about the Activity [2] of the same compound?
A: 100%

Q: And the Activity [3]?
A: 31%

Q: And the Activity [4]?
A: 87%

Q: And the Activity [5]?
A: 55%

Q: What about the Activity [6] of the same compound?
A: 41%

Q: With `CO[C@@H]1[C@H](N(C)C(=O)CCC(=O)NCCC(=O)NCCC(=O)NCCC(=O)NCCC(=O)NCCC(=O)NCCC(=O)NCCC(=O)N[C@H]2CSSC[C@@H](C(=O)NCC(N)=O)NC(=O)CNC(=O)[C@H](Cc3ccccc3)NC(=O)[C@H](C(C)C)NC(=O)[C@H](CCCNC(=N)N)NC(=O)[C@H](Cc3ccccc3)NC(=O)[C@H](C(C)C)NC2=O)C[C@H]2O[C@]1(C)n1c3ccccc3c3c4c(c5c6ccccc6n2c5c31)C(=O)NC4` ({Staurosporine-Suc-βAla-βAla-βAla-βAla-βAla-βAla-βAla}-CVFRVFGCG-NH2; disulfide 1-8) as the compound, how does the Activity [7] read?
A: 18%

Q: And the Activity [8]?
A: 96%

Q: What about the Activity [9] of the same compound?
A: 62%

Q: What about the Activity [10] of the same compound?
A: 19%

Q: Which Activity [11] does the source give for `CO[C@@H]1[C@H](N(C)C(=O)CCC(=O)NCCC(=O)NCCC(=O)NCCC(=O)NCCC(=O)NCCC(=O)NCCC(=O)NCCC(=O)N[C@H]2CNC(=O)C[C@@H](C(N)=O)NC(=O)CNC(=O)[C@H](Cc3ccccc3)NC(=O)[C@H](C(C)C)NC(=O)[C@H](CCCNC(=N)N)NC(=O)[C@H](Cc3ccccc3)NC(=O)[C@H](C(C)C)NC2=O)C[C@H]2O[C@]1(C)n1c3ccccc3c3c4c(c5c6ccccc6n2c5c31)C(=O)NC4` ({Staurosporine-Suc-βAla-βAla-βAla-βAla-βAla-βAla-βAla}-[Dap]VFRVFGD-NH2; lactam 1-8) here?
A: 66%

Q: What about the Activity [12] of the same compound?
A: 5.7%

Q: And the Activity [13]?
A: 100%
